# The list is not random: actives were taken first. Their share in the collection is about 3.5%.
# SIAE inh – inhibitors of human sialic acid acetylesterase SIAE; Q9HAT2; SIAE FP-Rh probe binding, fluorescence polarization; inhibition, % at 9.66 µM; 0.69% of 370,000 active; AID 1053197;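 active means inhibition above a cutoff: mean of compounds within the control limits plus 3 SD of those, cut at about 17% in these data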;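 further: 0% = plate median of compound wells and 100% = probe without SIAE protein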
# rCAG RNA binder – binds r(CAG) RNA repeats; r(CAG) RNA repeat, TO-PRO-1 dye displacement fluorescence; inhibition, % at 3 µM; 1.3% of 370,000 active;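 active means inhibition above the plate cutoff, the mean of all test compounds on that plate plus 3 SD, cut at about 35% in these data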;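 further: 0% = DMSO alone and 100% = 100 µM mitoxantrone as full dye displacement; higher means more dye released from RNA so lower well fluorescence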
# TCR-CD3 inh – human TCR-CD3 binding inhibition. TAMRA-labeled TCR probe fluorescence, biochemical. inhibition, % at 9.4 µM. 0.37% of 360,000 active. AID 651800; in the data active means inhibition above about 19%;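 further: recombinant mutant TCR 2C K166C tagged with TAMRA read by polarization; 0% = receptor in buffer alone and 100% = receptor with positive control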
# mABHD4 FP – ABHD4 (mouse) inhibition, primary FP screen. Q8VD66. 0.54% of 370,000 active. inhibition, % at 8.92 µM. purified mABHD4, FP-Rh probe fluorescence polarization;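 active means inhibition exceeding the mean over every tested compound plus 3 SD, cut at about 30% in these data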;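 further: 0% = plate median of compound wells and 100% = S159A mutant with DMSO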
#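 Material: mouse ABHD4 enzyme, wild type; Benchmarks: S159A mutant high control, sample median low control; Buffer or medium: HEPES pH 7.0, NaCl, Pluronic buffer; Signal: fluorescence polarization; Read-out: percent inhibition of probe binding, normalized to plate controls; Timing: pre-incubation 45 min, probe exposure 60 min, at 25 °C; Dosing: 8.92 µM, single dose.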
# PRMT1 FP inh – blocks human protein arginine methyltransferase 1 | AID 652257 | recombinant PRMT1, activity-based probe fluorescence polarization | Q99873 | inhibition, % at 2.79 µM | 1.3% of 370,000 active;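 active means inhibition above about 21% made by adding two undisclosed values, limit read from the data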
# Target sequence (Q99873 whole entry, looked up): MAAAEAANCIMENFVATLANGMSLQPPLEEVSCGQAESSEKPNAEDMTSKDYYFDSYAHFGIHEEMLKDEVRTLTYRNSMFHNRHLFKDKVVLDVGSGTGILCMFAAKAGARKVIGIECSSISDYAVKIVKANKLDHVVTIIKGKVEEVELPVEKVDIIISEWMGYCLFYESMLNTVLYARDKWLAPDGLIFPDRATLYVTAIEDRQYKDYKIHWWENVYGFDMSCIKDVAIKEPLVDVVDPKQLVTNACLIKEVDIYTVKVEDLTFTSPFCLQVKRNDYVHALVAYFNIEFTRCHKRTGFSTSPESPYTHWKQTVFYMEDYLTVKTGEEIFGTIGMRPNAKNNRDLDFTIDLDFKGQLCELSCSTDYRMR
# HTRA1 inh – blocks human HTRA1 serine peptidase; 0.5% of 340,000 active; inhibition, % at 5.96 µM; Q92743; recombinant HTRA1, FP-rhodamine activity-based probe, fluorescence polarization; in the data active means inhibition above about 36%;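 further: 0% = enzyme with DMSO and 100% = wells lacking enzyme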
# * = called active by the depositor; . = not tested or not shown.
SMILES,SIAE inh,rCAG RNA binder,TCR-CD3 inh,mABHD4 FP,PRMT1 FP inh,HTRA1 inh
CCC(c1nnnn1Cc1ccco1)N(CCN1CCOCC1)Cc1cc2cc(C)ccc2[nH]c1=O (stereo not drawn),3,6,8,4,21*,0
CC(C)CC1NC(=O)N(CC(=O)N2c3ccccc3NC(=O)C2(C)C)C1=O (stereo not drawn),20*,-5,0,2,1,-2
OC(c1ccccc1)(c1ccccc1)C1CCN(CCCNc2ccccc2Br)CC1,-2,2,.,11,-3,.
C[C@@H]1CCN(C2CC2)S(=O)(=O)c2ccc(N3CCC[C@H]3CO)cc2O1,0,7,.,3,1,.
Cc1cc(NC(=S)Nc2ccc(C)c(Cl)c2)n[nH]1,-4,0,-3,-18,24*,-6
COC(=O)c1ccc(-c2ccco2)n1Cc1ccccc1Cl,0,0,4,-7,0,-18
Cc1ccc(CN2CCCCC(NC(=O)c3ccccc3)C2=O)cc1 (stereo not drawn),2,4,.,7,5,.
Cc1ccc2c(c1)-c1c(cnn1CC(=O)NCCc1cccc(F)c1)CO2,-2,2,.,0,1,.
COc1ccc(NC(=O)CN2C(=O)C(C)Oc3ccccc32)cc1 (stereo not drawn),-4,-3,-1,5,-4,1
CC(C)c1nnc(NC(=O)c2cccc(NC(=O)C(F)(F)F)c2)s1,-6,1,-2,0,22*,1
CCOC(=O)c1nn(-c2ccccc2C)c(=O)c2c(N)scc12,1,0,-9,0,25*,-1
O=C(O)CCC(C(=O)O)n1c(O)c(C2=c3ccccc3=NC2=O)sc1=S (stereo not drawn),2,4,3,17,23*,-3
O=C(NC(=S)NC1CCSC1=O)c1ccc([N+](=O)[O-])cc1 (stereo not drawn),7,2,3,2,10,6
COc1cc(/C=C(/C#N)c2nc3ccccc3[nH]2)ccc1OCc1ccc(C(=O)O)o1,-21,40*,9,15,1,-6
CCN(CC)CCN(C(=O)c1ccc2ncsc2c1)c1nc2cc3c(cc2s1)OCO3,1,-3,-2,-1,53*,15
CN1[C@H](Cc2ccccc2)COc2cccc(N3CCCC3)c2S1(=O)=O,2,4,.,-1,1,.
COC(=O)c1cn(-c2ccc3c(c2)[C@]2(CC(=O)N(C)C2c2ccccc2)C(=O)N3CC(C)C)nn1 (stereo partly drawn),7,2,.,1,-1,.
Cc1cc(-c2ccco2)n(CC(=O)NCc2ccccc2)n1,7,2,0,5,6,2
Cc1cccc(OCCCC(=O)Nc2ccc(S(=O)(=O)Nc3ncccn3)cc2)c1C,0,25,-9,-10,-1,-12
O=c1[nH]c2cc3c(cc2cc1CN(Cc1nnnn1CC1CCCO1)C1CCCCC1)OCO3 (stereo not drawn),-8,-11,-2,2,23*,-4
CC(OC(=O)Cc1ccccc1[N+](=O)[O-])C(=O)NC(=O)NC1CCCCC1 (stereo not drawn),0,-8,3,-2,-1,58*
Cc1ccc(N=Nc2c(N)nn3c(C)cc(C)nc23)cc1,-2,5,0,3,1,5
O=C(CSc1nc2cc([N+](=O)[O-])ccc2n1-c1ccccc1)NCc1ccc2c(c1)OCO2,4,3,-1,-6,24*,9
CC(=O)Nc1ccc(S(=O)(=O)Nc2ccc(Nc3ccccc3)cc2)cc1,10,15,3,1,0,6
CCCCNS(=O)(=O)/C=C/c1ccc(OC)cc1CNC(=O)OC(C)(C)C,0,0,.,-6,0,.
SMILES,SIAE inh,rCAG RNA binder,TCR-CD3 inh,mABHD4 FP,PRMT1 FP inh,HTRA1 inh
CC(=O)Nc1ccc(/C=N\NC(=O)c2cccc(S(=O)(=O)N(C)C)c2)cc1,-3,2,.,3,0,.
Cc1ccc(CCNc2ccc3ccccc3c2)cn1,0,0,-1,5,23*,1
COc1ccc2c(c1)C1C=CCC1C(c1cc3c(cc1Br)OCO3)N2 (stereo not drawn),5,12,2,8,6,32
Oc1ccc(/C=N\Nc2cc(N3CCOCC3)nc(N3CCOCC3)n2)c(O)c1,23*,11,-7,13,3,6
CCOC(=O)c1c(NC(=S)NC)sc2c1CC(C)(C)SC2,-1,24,3,1,24*,1
COC(=O)C[C@H]1CC[C@@H]2[C@@H](COc3ccc(NS(=O)(=O)c4ccccc4Cl)cc3C(=O)N2C)O1,10,7,.,2,0,.
Cc1cccc(C)c1NC(=O)C(c1ccccc1)n1c(=O)c(-c2ccccc2)nc2ccccc21 (stereo not drawn),-12,7,-3,-23,-1,.
COC(=O)C1=C(C)Nc2ccc(C)cc2S1,-14,6,-10,-5,24*,6
COC(=O)Cc1cc(=O)n(-c2nc3ccccc3[nH]2)[nH]1,17,42*,22*,17,3,36
C[C@H]1[C@@H](OC(=O)NCc2ccc(C(F)(F)F)cc2)CC[C@@]23CCCN2C(=O)CCC[C@@H]13,-6,.,.,-3,-1,.
N#CC1=C(N)C2=CCCC[C@H]2[C@H](c2ccccc2)C1(C#N)C#N,-4,7,-3,-4,24*,0
CN(C(=O)[C@@H](C1CC1)[C@@H](O)c1ccc(Cl)cc1)c1ccccc1,6,-2,.,3,0,.
CCc1ccc(S(=O)(=O)/N=C2\C=C(Nc3ccc(C(=O)O)cc3)C(=O)c3ccccc32)cc1,13,89*,-1,54*,3,33
COc1ccc(OC)c(NC(=O)CSc2nc3[nH]c(=O)[nH]c(=O)c3s2)c1,-31,37*,5,10,19,-1
NC(=O)c1sc2nc(-c3ccccc3)c3c(c2c1N)CCCC3,3,7,0,6,25*,-9
COc1cccc(N2CC(=O)N(c3cccc(OC)c3)CC2=O)c1,2,1,0,-5,0,0
N=C1N(C(=O)OCc2ccccc2)/C(=C\C2=CCCCC2)C(Cc2ccccc2)N1Cc1ccccc1 (stereo not drawn),4,3,.,13,1,.
Cc1cc(N=Cc2c(O)ccc3ccccc23)no1,4,3,2,1,7,5
CCc1ccc(C(=O)CSc2ncn[nH]2)cc1,3,0,0,4,23*,-2
Nc1nonc1-n1nnc(C(=O)N/N=C/c2cccnc2)c1CSC1=NCCS1,-1,2,2,6,47*,-1
O=C1C(Cl)=C(N2CCOCC2)C(=O)N1c1ccc(Br)cc1,3,4,2,7,25*,2

# Bioassay records: PubChem, The Scripps Research Institute Molecular Screening Center
